The list is not random: actives were taken first. Their share in the collection is about 3.5%.
MrgX1 antagonist: blocks BAM8-22 activation of human MrgX1 receptor | MRGX1-HEK293 calcium flux, Fluo-4, BAM8-22 antagonism; hits give low values | B-score at 10 µM | Q96LB2 | 1.3% of 310,000 active;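 active means calcium-response B-score plate-corrected more than 3 library SD below zero, starting fluorescence within 5 deviations, no agonist response on first addition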;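 further: peak minus trough fluorescence over baseline after final BAM8-22 challenge near maximal dose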
Target sequence (Q96LB2 whole entry, looked up): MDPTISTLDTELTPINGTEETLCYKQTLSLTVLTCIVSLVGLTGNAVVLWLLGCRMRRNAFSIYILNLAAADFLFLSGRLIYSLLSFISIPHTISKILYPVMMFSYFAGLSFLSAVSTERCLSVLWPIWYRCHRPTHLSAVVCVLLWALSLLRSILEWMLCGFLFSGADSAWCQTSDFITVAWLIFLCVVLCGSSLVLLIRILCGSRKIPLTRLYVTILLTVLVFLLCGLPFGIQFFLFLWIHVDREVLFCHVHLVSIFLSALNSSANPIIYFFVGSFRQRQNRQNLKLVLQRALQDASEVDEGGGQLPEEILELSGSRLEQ
MrgX1 allo act: human MrgX1 positive allosteric modulation, primary screen; B-score at 10 µM; MrgX1-HEK293, Fluo-4 calcium flux, FDSS; hits give high values; Q96LB2; 0.63% of 310,000 active; AID 588675;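 active means plate-corrected calcium response at least 3 library SD above typical, normal starting fluorescence, not activating the receptor alone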;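 further: compound read alongside a low EC10 to EC30 dose of BAM8-22 agonist; peak minus trough fluorescence over baseline measured at the second addition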
MrgX1 ag: human MrgX1 receptor agonism, primary screen; Q96LB2; MrgX1-HEK293 cells, Fluo-4 calcium fluorescence, agonist mode; hits give high values; B-score at 10 µM; 0.44% of 310,000 active; AID 588627;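 active means calcium response B-score plate-corrected fluorescence ratio at least 3 library SD, with starting fluorescence B-score inside 5 SD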
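Test system: HEK293 cells stably expressing human MrgX1 receptor; amount: 15,000 cells per well; doses: compound delivered in addition one of three; times: overnight plating before 1 h dye loading; detection: Fluo-4 NW calcium-flux fluorescence, kinetic read; read-out basis: B-scored fluorescence response ratio; controls: positive and negative controls per plate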
RGS4 pot: potentiators or activators of RGS4 | AID 463111 | 0.92% of 310,000 active | HEK293 M3R/inducible RGS4, carbachol calcium flux Fluo4; hits give low values | B-score at 10 µM;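 active means B-score of the integrated calcium signal more than 4 SD below the library mean, with starting fluorescence not abnormally high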;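 further: negative B-score means reduced calcium response which marks RGS4 activation or potentiation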
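Assay system: Inducible-RGS4 HEK293 cells carrying M3 receptor | Schedule: Compound preincubation 20 min at room temperature before agonist | Signal: Kinetic calcium fluorescence imaging with Fluo4-AM dye, 2 µM | Read-out basis: B score from integrated fluorescence ratio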
RGS4 block: inhibitors of human RGS4. B-score at 10 µM. HEK293 M3R/RGS4 inducible, Fluo-4 calcium flux; hits give high values; triggered by carbachol at its EC20. 0.45% of 310,000 active;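 active means B-score, a plate-corrected calcium signal, over three deviations above library mean, with baseline fluorescence within five deviations of library mean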;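 further: RGS4 expression induced by doxycycline in cells with stable M3 receptor; B-score is computed from the integrated fluorescence ratio over baseline after carbachol; higher B-score means a larger calcium signal and so more RGS4 inhibition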
Target sequence (P49798 whole entry, looked up): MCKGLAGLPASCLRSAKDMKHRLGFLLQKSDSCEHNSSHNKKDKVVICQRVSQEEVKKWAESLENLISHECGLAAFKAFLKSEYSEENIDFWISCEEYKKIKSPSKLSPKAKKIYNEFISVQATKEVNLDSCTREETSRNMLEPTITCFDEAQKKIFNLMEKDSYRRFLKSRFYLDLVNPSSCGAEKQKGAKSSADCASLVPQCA
RGS4 act valid: confirmation of RGS4 activators; shares compounds with RGS4 pot; HEK293 M3R/RGS4 inducible, carbachol calcium flux Fluo4; inhibition, % at 10 µM; 89% of 1,100 active; AID 602282;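 active means inhibition above 3 SD of the buffer control wells, cut at about 41% in these data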;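 further: signal is the integrated peak-minus-minimum Fluo4 fluorescence over baseline ratio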
M3R Ca counter: counter-screen for RGS4 activators: effect in non-induced cells; shares compounds with RGS4 pot; HEK293 M3R non-induced RGS4, Fluo4 calcium flux; after carbachol challenge at its EC90; inhibition, % at 10 µM; 82% of 1,100 active; AID 602283;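 active means inhibition exceeding 3 SD of buffer-only control wells, cut at about 26% in these data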;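 further: percent drop in integrated peak-minus-baseline over baseline Fluo4 ratio after carbachol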
A number is an active result; i = inactive; nt = no result shown.

SMILES	MrgX1 antagonist	MrgX1 allo act	MrgX1 ag	RGS4 pot	RGS4 block	RGS4 act valid	M3R Ca counter
CCOC(=O)c1[nH]c2ccc(Br)cc2c1NC(=O)CCN1CCCC(C)(C)C1	i	i	i	-14	i	94	74
COc1ccc(OC)c(/C=C2\SC(=S)N(Cc3cccnc3)C2=O)c1	i	i	i	i	i	nt	nt
CCCc1cc(-c2[nH]ncc2-c2ccc(C(=O)OCC)o2)c(O)cc1O	i	i	i	i	i	nt	nt
CCN(CC)CCNC(=O)c1ccc2c(=O)n(C3CCCC3)c(=S)[nH]c2c1	i	i	i	-8.4	i	92.0	73.3
CCN(CC)CCNC(=O)c1cc2c(=O)n(CC)c3ccccc3c2s1	i	i	i	-8.44	i	54.0	83.8
Cc1ccc(-n2nc(C)cc2Nc2ncc(Cl)cc2Cl)cc1	i	i	i	-8.7	i	92	74
CCN(CC(=O)Nc1ccc(NC(C)=O)cc1)C(=O)c1cc(CN2C(=O)c3ccccc3C2=O)ccc1OC	i	i	i	i	i	nt	nt
Cc1ccc(NC2CCCN(C(=O)c3ccc4[nH]ccc4c3)C2)cc1C (stereo not drawn)	i	i	i	i	i	nt	nt
O=Nc1c(-c2ccccc2)cc2ccccn12	i	i	i	i	i	nt	nt
CC1CCCCN1C(=O)c1cc2nc(-c3ccccc3)cc(-c3ccccc3)n2n1 (stereo not drawn)	i	i	i	-7.89	i	73.5	i
COC(=O)c1ccc(OC)c(CSc2nnc(-c3ccc(C(C)(C)C)cc3)o2)c1	i	i	i	-7.9	i	58	84
O=C(O)c1ccc(CNCc2ccc(Cl)cc2)cc1	i	i	i	i	i	nt	nt
O=C(CC1CCS(=O)(=O)C1)NC1CCCCC1 (stereo not drawn)	i	i	i	-9.32	i	i	i
COc1ccc(CCNC(=O)c2ccc(CS(=O)Cc3ccc(Cl)cc3)o2)cc1OC (stereo not drawn)	i	i	i	i	i	nt	nt
Cc1cccc(C(=O)Oc2ccc3ccc(O)cc3c2)c1	i	i	i	i	i	nt	nt
COc1ccc(CC(=O)Nc2nc(-c3ccc(F)c(F)c3)cs2)cc1	i	i	i	-10	i	92	96
Cc1ccc(S(=O)(=O)N(C)CC(=O)Oc2ccc(-c3nnco3)cc2)cc1	i	i	i	i	i	nt	nt
Cc1ccc[n+](CC(=O)Nc2cc(C(F)(F)F)ccc2N2CCOCC2)c1	i	i	i	i	i	nt	nt
CN(CCc1ccccn1)C(=O)CC1C(=O)NCCN1Cc1cccc(F)c1 (stereo not drawn)	i	i	i	i	i	nt	nt
O=C(C[n+]1ccccc1)N1c2ccccc2Sc2ccccc21	i	i	i	-12	i	93	96
COc1ccccc1C1c2ccc3ccccc3c2Oc2ncn(CCN(C)C)c(=N)c21 (stereo not drawn)	i	i	i	-8.33	i	86.5	67.3
OCC1(CCOc2ccccc2)CCN(CC2=Cc3cc(Cl)ccc3OC2)CC1	i	i	i	-8.7	i	87	56
CCCn1c2ccc(C)cc2c2nnc(SCCN3CCCCC3)nc21	nt	nt	nt	-8.9	i	79	84
CC1(C)Oc2ccc3ccc(=O)oc3c2/C(=C/NNC(N)=O)C1=O	i	i	i	i	i	nt	nt
CC(C)c1ccc(CN2CCC(Oc3ccc(C(=O)N4CCCC4)cc3)CC2)cc1	i	i	i	-9.11	i	91.5	63.3
SMILES	MrgX1 antagonist	MrgX1 allo act	MrgX1 ag	RGS4 pot	RGS4 block	RGS4 act valid	M3R Ca counter
Cc1cc2c3c([nH]c2cc1S(=O)(=O)NCc1ccc(CN2CCCCCC2)o1)CCCC3=O	i	i	i	-8.64	i	75.0	46.3
CC(C)CC(c1nnnn1Cc1cccs1)N1CCN(c2nc3ccccc3s2)CC1 (stereo not drawn)	i	i	i	-12	i	92	71
Cc1cccc(S(=O)(=O)N2CCN(Cc3ccc4c(c3)OCO4)CC2)c1	i	i	i	-10	i	68	84
CN(CCCNC(=O)c1cc2c(Cl)nc3ccccc3c2s1)Cc1ccccc1	i	i	i	i	i	nt	nt
CCCc1nc(SCC(=O)c2ccccc2)c2c(=O)n(C)c(=O)n(C)c2n1	i	i	i	-7.81	i	93.5	91.3
CCCc1nc2ccccc2c(=O)n1NC(=O)c1c(O)c2ccccc2n(C)c1=O	i	10	i	i	i	nt	nt
COc1ccccc1NC(=O)c1ccccc1Oc1ccccc1	-5.94	i	i	-9.19	i	86.0	50.3
COc1ccc(NC(=O)c2sc3nc(N4CCOCC4)c4c(c3c2N)CC(C(C)C)OC4)c(OC)c1 (stereo not drawn)	i	i	i	i	i	nt	nt
CSc1ccc(S(=O)(=O)N2CCN(Cc3ccc4c(c3)OCO4)CC2)cc1	i	i	i	-9.9	i	92	91
COc1cnn(-c2ccc(C)cc2)c(=O)c1SCc1ccccc1	i	i	30	i	i	nt	nt
COc1cccc(-c2nn(-c3ccc(C)cc3)cc2C(=O)N2CCc3cc(OC)c(OC)cc3C2)c1	i	i	i	-9.2	i	45.0	i
CCCn1c(=O)c(C(=O)NCCc2ccccc2)c(O)c2ccccc21	i	i	i	i	i	nt	nt
COc1ccc(N/C(=C(/C(Cl)=C(Cl)Cl)[N+](=O)[O-])n2nnc3ccccc32)cc1	i	i	i	i	i	nt	nt
Cn1c(=O)c(=O)n(C)c2cc(S(=O)(=O)N3CCCC3C(=O)NCc3cccs3)ccc21 (stereo not drawn)	i	i	i	i	i	nt	nt
CCOC(=O)CN1C(=O)N[C@@H](c2cccc(C(F)(F)F)c2)C(C(=O)OC)=C1C	i	i	i	i	i	nt	nt
CN(C(=O)c1ccc(OC2CCN(CCc3ccccc3)CC2)cc1)C1CCCCC1	i	i	i	-8.9	i	i	i
CC1=C(C(=O)OC(C)(C)C)C(c2ccc3ccccc3c2)NC(=O)N1C (stereo not drawn)	i	i	i	-8	i	94	81
COc1cc(C(C[N+](=O)[O-])c2c(C)cc3ccccn23)ccc1O (stereo not drawn)	i	i	i	i	i	nt	nt
S=c1[nH]nc(-c2n[nH]c3c2CCC3)n1/N=C/C=C/c1ccco1	i	i	i	-9.1	i	89	58
Cc1cc2nc3c(nc2cc1C)CCCC3	i	i	i	i	i	nt	nt
O=C(Nc1ccccc1C(=O)NCc1ccccc1)C1=CSCCO1	i	i	i	i	i	nt	nt
CC1=NN(Cc2ccccc2)C(=O)C1	i	i	i	i	i	nt	nt
COc1ccc(OC)c2sc(N(CCCN(C)C)C(=O)CCS(=O)(=O)c3ccccc3)nc12	-7.6	i	i	-13	i	84	58
